# Measured values from ChEMBL document CHEMBL1152901, “The synthesis and biological evaluation of para-substituted phenolic N-alkyl carbamates as endocannabinoid hydrolyzing enzyme inhibitors” (Eur J Med Chem, 2009).
# Activity calls are given as the source filed them. The calls are words filed in the database; no cut-off is given here.
# Experiments:
# [1] = target: T1, Fatty-acid amide hydrolase 1 (Rattus norvegicus, UniProt P97612); assay: Inhibition of FAAH in Wistar rat cerebral membrane by liquid scintillation counting; type: cell membranes
# T1 sequence (P97612 whole entry): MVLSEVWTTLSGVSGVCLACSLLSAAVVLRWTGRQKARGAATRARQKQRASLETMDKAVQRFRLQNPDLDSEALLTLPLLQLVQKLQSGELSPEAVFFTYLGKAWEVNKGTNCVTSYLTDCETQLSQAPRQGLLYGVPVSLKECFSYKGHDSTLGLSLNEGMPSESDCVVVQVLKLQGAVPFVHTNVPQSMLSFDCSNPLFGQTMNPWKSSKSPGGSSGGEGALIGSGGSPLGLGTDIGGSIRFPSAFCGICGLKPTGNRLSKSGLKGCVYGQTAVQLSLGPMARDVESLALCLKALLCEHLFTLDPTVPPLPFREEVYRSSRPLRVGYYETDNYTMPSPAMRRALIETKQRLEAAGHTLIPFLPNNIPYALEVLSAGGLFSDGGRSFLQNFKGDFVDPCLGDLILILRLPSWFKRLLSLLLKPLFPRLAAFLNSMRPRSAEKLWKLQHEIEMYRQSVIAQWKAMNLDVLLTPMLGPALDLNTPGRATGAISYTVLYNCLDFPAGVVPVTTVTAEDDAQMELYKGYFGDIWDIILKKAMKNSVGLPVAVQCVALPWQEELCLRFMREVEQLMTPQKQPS
# Procedure, shortened: (§1)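 Rat brain homogenate (10,000g supernatant from male Wistar forebrain, 8 weeks old), 18 µg protein, preincubated with inhibitor in DMSO (≤5% v/v) for 10 min at 37 °C in 0.1 M potassium phosphate pH 7.4 with 0.5% fatty-acid-free BSA. Then 2 µM AEA carrying [ethanolamine-1-3H]AEA is added for 10 min at 37 °C. The reaction is stopped with ethyl acetate and aqueous [3H]ethanolamine is counted. IC50 comes from a variable-slope sigmoidal fit, three experiments in duplicate; single-point values are the mean of two experiments in duplicate.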
# [2] = target: T2, Monoglyceride lipase (Rattus norvegicus) (UniProt Q8R431); assay: Inhibition of MGL in Wistar rat cerebral membrane assessed as residual activity at 1 mM by HPLC; values are per cent of control
# T2 sequence (whole entry): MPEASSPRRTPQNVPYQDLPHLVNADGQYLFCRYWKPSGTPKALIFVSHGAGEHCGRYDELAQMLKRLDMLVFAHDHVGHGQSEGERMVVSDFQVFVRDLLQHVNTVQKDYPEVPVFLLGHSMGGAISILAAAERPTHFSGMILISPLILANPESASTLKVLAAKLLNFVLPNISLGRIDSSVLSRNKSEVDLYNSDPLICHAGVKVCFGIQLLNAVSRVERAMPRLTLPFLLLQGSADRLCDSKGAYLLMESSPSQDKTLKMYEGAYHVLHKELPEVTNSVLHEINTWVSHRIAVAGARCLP
# Monoglyceride lipase = target: T3, Monoglyceride lipase (Rattus norvegicus, UniProt Q8R431); assay: Inhibition of MGL in Wistar rat cerebral membrane by HPLC; type: cell membranes
# T3 sequence (Q8R431 whole entry): T2 sequence (whole entry)
# Procedure, shortened: (§2)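 Incubation is 90 min at 25 °C with 5 µg protein, 50 µM 2-AG, 100 mM NaCl and 5 mM MgCl2. The reaction is stopped with acidified acetonitrile (pH 3.0). 2-AG, 1(3)-AG and arachidonic acid are quantified by reversed-phase HPLC with UV at 211 nm. IC50 comes from a variable-slope fit, three experiments in duplicate; percentages are the mean of two in duplicate.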
# [3] = target: T2, Monoglyceride lipase (Rattus norvegicus); assay: Inhibition of MGL in Wistar rat cerebral membrane at 100 uM by HPLC; type: cell membranes; procedure, shortened: as §2
# [4] = target: T4, Fatty-acid amide hydrolase 1 (Rattus norvegicus) (UniProt P97612); assay: Inhibition of FAAH in Wistar rat cerebral membrane at 0.1 uM by liquid scintillation counting; type: cell membranes; procedure, shortened: as §1
# T4 sequence (whole entry): T1 sequence (P97612 whole entry)
# [5] = target: T1, Fatty-acid amide hydrolase 1; assay: Inhibition of FAAH-mediated hydrolysis of [3H]anandamide in rat RBL2H3 cells; type: cell-based, RBL-2H3
# Procedure, shortened: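 RBL2H3 cells are preincubated 10 min at 37 °C with compound with or without URB597. [ethanolamine-1-3H]AEA is then added at 100 nM and incubated a further 20 min at 37 °C, and hydrolysis is measured. Data are means, n = 5, analysed by repeated-measures one-way ANOVA with Dunnett's test.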
# [6] = target: T4, Fatty-acid amide hydrolase 1 (Rattus norvegicus); assay: Inhibition of FAAH-mediated uptake of [3H]anandamide in rat RBL2H3 cells; type: cell-based; details: RBL-2H3
# Procedure, shortened: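 RBL2H3 cells are preincubated 10 min at 37 °C with compound with or without URB597. [arachidonoyl-3H]AEA is then added at 100 nM and incubated a further 10 min at 37 °C. Wells without cells serve as a comparison. Data are means, n = 4, analysed by repeated-measures one-way ANOVA with Dunnett's test.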
# [7] = target: T4, Fatty-acid amide hydrolase 1 (Rattus norvegicus); assay: Irreversible inhibition of FAAH in Wistar rat brain homogenate at 246 nM by liquid scintillation counting; type: tissue-based
# [8] = target: T2, Monoglyceride lipase (Rattus norvegicus); details: Wistar, 100 uM
# [9] = target: T2, Monoglyceride lipase (Rattus norvegicus); assay: Inhibition of MGL in Wistar rat cerebral membrane at 1 mM by HPLC; type: cell membranes
# Procedure, shortened: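 Rat cerebellar membranes were prepared by sucrose homogenisation, differential centrifugation and washing. […] Reactions were stopped with acidified acetonitrile (pH 3.0). 2-AG, 1(3)-AG and arachidonic acid were quantified by reversed-phase HPLC (UV 211 nm peak areas). Remaining activity is reported.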
# [10] = target: T5, Monoglyceride lipase (Homo sapiens) (UniProt Q99685); assay: Irreversible inhibition of human MGL at 0.3 uM by liquid scintillation counting
# T5 sequence (whole entry): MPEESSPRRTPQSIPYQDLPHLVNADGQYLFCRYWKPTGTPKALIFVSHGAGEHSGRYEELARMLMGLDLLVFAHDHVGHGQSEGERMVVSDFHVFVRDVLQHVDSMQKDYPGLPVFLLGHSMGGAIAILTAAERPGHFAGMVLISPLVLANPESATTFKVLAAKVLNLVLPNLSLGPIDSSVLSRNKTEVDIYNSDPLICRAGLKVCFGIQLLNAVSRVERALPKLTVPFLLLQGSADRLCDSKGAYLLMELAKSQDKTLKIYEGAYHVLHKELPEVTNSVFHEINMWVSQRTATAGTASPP
# Procedure, shortened: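 Reversibility was tested on human recombinant MGL. The enzyme was preincubated with inhibitor at 50-fold the activity-assay enzyme level, then diluted […] into Tris-HCl pH 7.4/EDTA buffer with 50 μM 2-OG including [³H]2-OG. Samples taken at 0–60 min were stopped with cold ethyl acetate, and aqueous [³H]glycerol was counted by liquid scintillation. Activity was compared with DMSO vehicle over three independent experiments in duplicate.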
# [11] = target: T2, Monoglyceride lipase (Rattus norvegicus); assay: Inhibition of MGL in Wistar rat cerebral membrane at 30 uM by HPLC; type: cell membranes; procedure, shortened: as §2
# [12] = target: Monoglyceride lipase (Rattus norvegicus) (UniProt Q8R431); assay: Inhibition of MGL 2-AG hydrolysis in rat cerebellar membranes by liquid scintillation counting
# [13] = target: T1, Fatty-acid amide hydrolase 1; assay: Inhibition of FAAH-mediated anandamide hydrolysis in rat brain membrane; type: cell membranes
# [14] = target: Monoglyceride lipase (Homo sapiens) (UniProt Q99685); assay: Inhibition of MGL in human recombinant MGL
Compound,IC50 [1] [µM],IC50 (Monoglyceride lipase) [µM],also measured
CCCCNC(=O)Oc1cccc(-c2csnn2)c1,0.0069,,
CCCNC(=O)Oc1ccc(C2=NCCS2)cc1,1.7,46,residual activity [2]: 6%
CCCCCCNC(=O)Oc1ccc(Br)cc1,,,residual activity [2]: 16%
CC(C)(C)NC(=O)Oc1ccc(C2=NCCS2)cc1,7,,inhibition [3]: inactive
CCCCNC(=O)Oc1ccc(C(=O)OC)cc1,,,inhibition [4]: 35%
CCCCNC(=O)Oc1ccc([N+](=O)[O-])cc1,,,inhibition [4]: 16%
CCCCNC(=O)Oc1ccccc1-c1csnn1,,,inhibition [4]: inactive
O=C(NC1CCCCC1)Oc1ccc([N+](=O)[O-])cc1,,19,inhibition [4]: 25%
CCCCCCNC(=O)Oc1ccc(-c2csnn2)cc1,0.019,11,
CCCCCCCCCCCCNC(=O)Oc1ccccc1,,,inhibition [3]: 36%
CCCCNC(=O)Oc1ccc(C2=NCCO2)cc1,0.12,34,
COC(=O)c1ccc(OC(=O)NC2CCCCC2)cc1,,14,inhibition [4]: 41%
CCCCCCCCCCCCNC(=O)Oc1ccc(-c2csnn2)cc1,0.012,1.9,IC50 [5]: 0.082 µM; Activity [6]: Active; Activity [7]: Active
O=C(NC1CCCC1)Oc1ccc(C2=NCCS2)cc1,0.13,11,
CCCCNC(=O)Oc1ccc(-c2csnn2)cc1,0.16,,residual activity [2]: 22%; inhibition [3]: 46%
Cc1ccccc1CNC(=O)Oc1ccc(C2=NCCS2)cc1,0.062,46,
CCCCNC(=O)Oc1ccc(C#N)cc1,,,inhibition [4]: 25%
O=C(NC1CCCCC1)Oc1ccc(-c2csnn2)cc1,0.021,,inhibition [3]: 28%
O=C(NCCc1ccccc1)Oc1ccc(C2=NCCS2)cc1,0.038,28,
CCCCNC(=O)Oc1ccc(C2=NCCS2)cc1,0.52,31,residual activity [8]: 54%
NC(=O)c1cccc(-c2cccc(OC(=O)NC3CCCCC3)c2)c1,,,inhibition [9]: 30%; Activity [10]: Active
CCCCCCNC(=O)Oc1ccc(C(=O)OC)cc1OC,0.0055,,
O=C(NC1CCCC1)Oc1ccc(C2=NCCO2)cc1,0.1,11,residual activity [2]: 21%
CCCCCCCCCCCCNC(=O)Oc1cccc(-c2csnn2)c1,0.00024,,inhibition [11]: 57%; residual activity [2]: 13%

Compound,IC50 [1] [µM],IC50 (Monoglyceride lipase) [µM],also measured
O=C(NCc1ccccc1)Oc1ccc(C2=NCCS2)cc1,0.29,42,
CCCCCCNC(=O)Oc1ccc(C2=NCCS2)cc1,0.0082,,
CCCCNC(=O)Oc1ccc(OC)cc1,,,inhibition [4]: 5%
O=C(NC1CCCC1)Oc1ccc(-c2csnn2)cc1,0.02,,
O=C(NCc1ccccc1)Oc1ccc(-c2csnn2)cc1,0.044,,residual activity [2]: 22%
CCCCCCNC(=O)Oc1ccc(C(=O)OC)cc1I,0.024,,
CCCCC/C=C\C/C=C\C/C=C\C/C=C\CCCCN1C(=O)C=CC1=O,,,IC50 [12]: 0.14 µM
O=C(NC1CCCCC1)Oc1ccc(C2=NCCS2)cc1,0.1,27,
CCCCCCNC(=O)Oc1ccc(C)cc1,,,inhibition [4]: 27%
CCCCCCCCCCCCNC(=O)Oc1ccc(C2=NCCS2)cc1,0.0063,,
Cc1ccc(CNC(=O)Oc2ccc(C3=NCCS3)cc2)cc1,0.28,94,
CCNC(=O)Oc1ccc(C2=NCCS2)cc1,15,102,residual activity [2]: 12%
Cc1ccccc1CNC(=O)Oc1ccc(C2=NCCO2)cc1,0.034,35,residual activity [2]: 12%
O=C(Nc1ccc([N+](=O)[O-])cc1)OC1CCCCC1,,,inhibition [3]: inactive; inhibition [4]: 9%
CCCCCCNC(=O)Nc1ccc(-c2csnn2)cc1,,,inhibition [3]: inactive; inhibition [4]: 9%
CCCCCCNC(=O)Oc1ccc(C(=O)OC)cc1C,0.055,,
COc1ccc(CNC(=O)Oc2ccc(C3=NCCS3)cc2)cc1,0.32,46,residual activity [2]: 21%
CCCCCCCCCCCCNC(=O)Oc1ccc(C(=O)OC)cc1,,2.8,
O=C(Nc1ccc(-c2ccccc2)cc1)OC1CCCCC1,108,,IC50 [13]: 17 µM
Cc1ccc(CNC(=O)Oc2ccc(C3=NCCO3)cc2)cc1,0.18,125,residual activity [2]: 6%
CCCCCCCCCCCCNC(=O)Oc1ccccc1-c1csnn1,0.05,,IC50 [14]: 18 µM
CCCCCCNC(=O)Oc1ccccc1,,,inhibition [3]: 41%
CCCCCCNC(=O)Oc1c(C(C)(C)C)cc(C(=O)OC)cc1C(C)(C)C,,,inhibition [4]: 4%
CCCCCCNC(=O)Oc1ccc(C(=O)OC)cc1,,35,
